Values after ≈ are worked out from the molar mass of the structure shown.
What was measured:
[1] = tested on: Rattus norvegicus; test: Antiinflammatory activity in Lewis rat assessed as suppression of Mycobacterium tuberculosis adjuvant-induced paw edema at 1 mg/kg, po administered QD from days 15 to 24 post adjuvant-challenge measured on day 25 relative to vehicle-treated control; format: functional
Summary of the method: (§1)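 Female Lewis rats, 7 weeks old; arthritis induced on day 0 by 0.5 mg M. tuberculosis in 50 μL liquid paraffin injected into right hind footpad. Randomized on day 15 (n ≥ 5) by left hind paw volume increase and body weight; drug suspended in 0.5% methylcellulose given orally once daily days 15–24. Left hind paw volume measured day 25 by water displacement plethysmometry; edema expressed as percentage of control.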

[2] = (§2) Oral bioavailability in Sprague-Dawley rat at 1 mg/kg; format: ADME, organism-based; details: Sprague-Dawley, in vivo
Summary of the method: (§3)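 Sprague-Dawley rats given 1 mg/kg iv and po, compound dissolved in PEG400. Plasma obtained by centrifugation of collected blood, drug levels quantified by LC/MS/MS. Values are mean ± SD of n = 3.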

[3] = (§4) AUC in Sprague-Dawley rat at 1 mg/kg, po; format: ADME, organism-based, Plasma; parameters: dose 1 mg/kg, route oral; details: Sprague-Dawley, plasma; summary of the method: as §3
[4] = Half life in Sprague-Dawley rat at 1 mg/kg, iv; format: ADME, organism-based; parameters: dose 1 mg/kg, route intravenous; details: in vivo; summary of the method: as §3
[5] = Volume of distribution at steady state in Sprague-Dawley rat at 1 mg/kg, iv; format: ADME, organism-based; parameters: dose 1 mg/kg, route intravenous; details: in vivo, read-out: Vdss; summary of the method: as §3
[6] = Permeability of the compound by PAMPA assay at pH 6.5; format: ADME; details: read-out: permeability
Summary of the method: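 PAMPA with pION membrane lipid, donor buffer pH 6.5, n = 2.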

[7] = Total clearance in Sprague-Dawley rat at 1 mg/kg, iv; format: ADME, organism-based; parameters: dose 1 mg/kg, route intravenous; details: in vivo; summary of the method: as §3
[8] = tested on: THP-1; test: Antiinflammatory activity in human THP1 cells assessed as inhibition of LPS-induced TNFalpha production after 20 hrs; format: functional, cell-based; details: THP-1, 20 h
Summary of the method: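 THP-1 human monocytic cells kept in RPMI 1640 with 10% FBS, penicillin and streptomycin at 37 °C, 5% CO2. Cells (1 × 10^5/well) stimulated with LPS (10 μg/mL final, E. coli 055:B5) with compound or 0.1% DMSO vehicle for 20 h at 37 °C. Supernatant TNF-α compared with DMSO control. IC50 given as mean of triplicate experiments.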

[9] = tested on: Rattus norvegicus; test: Antiinflammatory activity in rat assessed as inhibition of LPS-induced TNFalpha production at 1 mg/kg, po administered 4 hrs prior to LPS-challenge measured after 1 to 1.5 hrs by ELISA relative to vehicle-treated control; format: functional
Summary of the method: (§5)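 Rats dosed orally with compound suspended in 0.5% methylcellulose/0.1% Tween-80, 4 h before LPS (10 μg/animal, ip). At 1.0 or 1.5 h after LPS, retro-orbital blood collected into heparin under anesthesia. Plasma diluted one-fifth and assayed by rat TNF-α ELISA. Percent inhibition taken relative to vehicle group (n = 3−4).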

[10] = Intrinsic clearance in rat liver microsomes in presence of NADPH; format: ADME, Microsome; details: read-out: CLH
Summary of the method: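 Incubation with rat liver microsomes in the presence of an NADPH-generating system, n = 2.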

[11] = tested on: Rattus norvegicus; test: Antiinflammatory activity in rat assessed as inhibition of LPS-induced TNFalpha production at 3.2 mg/kg, po administered 4 hrs prior to LPS-challenge measured after 1 to 1.5 hrs by ELISA relative to vehicle-treated control; format: functional; summary of the method: as §5
[12] = Half life in rat liver homogenate; format: ADME, tissue-based
[13] = tested on: Rattus norvegicus; test: as §2; format: ADME, organism-based; details: in vivo; summary of the method: as §3
[14] = tested on: Rattus norvegicus; test: as §4; format: ADME, organism-based, Plasma; parameters: dose 1 mg/kg, route oral; details: in vivo; summary of the method: as §3
[15] = Solubility of the compound at pH 6.8; format: physicochemical; details: buffer
[16] = molecular target: Voltage-gated inwardly rectifying potassium channel KCNH2 (Homo sapiens, UniProt Q12809); test: Inhibition of human ERG by Rb ion flux assay
Chain of Voltage-gated inwardly rectifying potassium channel KCNH2 (Q12809 whole entry): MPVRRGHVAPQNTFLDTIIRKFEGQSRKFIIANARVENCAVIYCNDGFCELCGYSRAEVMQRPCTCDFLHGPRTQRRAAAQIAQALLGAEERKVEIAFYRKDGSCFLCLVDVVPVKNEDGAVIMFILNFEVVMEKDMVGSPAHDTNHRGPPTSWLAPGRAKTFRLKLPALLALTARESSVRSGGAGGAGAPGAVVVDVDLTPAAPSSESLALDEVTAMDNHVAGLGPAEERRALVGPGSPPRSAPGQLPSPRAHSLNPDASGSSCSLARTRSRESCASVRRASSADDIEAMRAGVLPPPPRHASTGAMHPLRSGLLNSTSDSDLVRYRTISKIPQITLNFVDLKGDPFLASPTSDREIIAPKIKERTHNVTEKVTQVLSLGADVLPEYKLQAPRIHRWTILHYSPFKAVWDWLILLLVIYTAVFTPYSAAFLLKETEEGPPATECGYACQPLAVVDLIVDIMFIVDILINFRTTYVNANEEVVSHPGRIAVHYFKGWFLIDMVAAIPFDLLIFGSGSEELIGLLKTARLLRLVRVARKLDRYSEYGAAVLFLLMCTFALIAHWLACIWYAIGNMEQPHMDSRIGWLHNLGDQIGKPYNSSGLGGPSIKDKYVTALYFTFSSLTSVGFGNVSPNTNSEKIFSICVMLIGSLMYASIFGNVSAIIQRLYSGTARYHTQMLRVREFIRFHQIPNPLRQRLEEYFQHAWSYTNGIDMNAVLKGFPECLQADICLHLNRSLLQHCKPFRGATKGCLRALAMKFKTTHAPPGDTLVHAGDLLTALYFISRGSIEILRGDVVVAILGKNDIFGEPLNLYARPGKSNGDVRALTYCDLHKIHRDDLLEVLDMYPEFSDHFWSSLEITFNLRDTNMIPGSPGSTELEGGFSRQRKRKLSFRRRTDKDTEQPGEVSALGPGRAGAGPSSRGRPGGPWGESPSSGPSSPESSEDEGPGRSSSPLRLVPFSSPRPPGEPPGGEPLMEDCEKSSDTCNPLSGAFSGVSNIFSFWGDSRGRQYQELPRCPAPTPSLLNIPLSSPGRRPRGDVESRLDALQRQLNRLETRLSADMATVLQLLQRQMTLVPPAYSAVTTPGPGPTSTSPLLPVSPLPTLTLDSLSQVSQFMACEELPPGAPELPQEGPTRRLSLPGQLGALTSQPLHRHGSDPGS

[17] = molecular target: Cytochrome P450 2C9 (Homo sapiens, UniProt P11712); test: Inhibition of CYP2C9; format: ADME
Chain of Cytochrome P450 2C9 (P11712 whole entry): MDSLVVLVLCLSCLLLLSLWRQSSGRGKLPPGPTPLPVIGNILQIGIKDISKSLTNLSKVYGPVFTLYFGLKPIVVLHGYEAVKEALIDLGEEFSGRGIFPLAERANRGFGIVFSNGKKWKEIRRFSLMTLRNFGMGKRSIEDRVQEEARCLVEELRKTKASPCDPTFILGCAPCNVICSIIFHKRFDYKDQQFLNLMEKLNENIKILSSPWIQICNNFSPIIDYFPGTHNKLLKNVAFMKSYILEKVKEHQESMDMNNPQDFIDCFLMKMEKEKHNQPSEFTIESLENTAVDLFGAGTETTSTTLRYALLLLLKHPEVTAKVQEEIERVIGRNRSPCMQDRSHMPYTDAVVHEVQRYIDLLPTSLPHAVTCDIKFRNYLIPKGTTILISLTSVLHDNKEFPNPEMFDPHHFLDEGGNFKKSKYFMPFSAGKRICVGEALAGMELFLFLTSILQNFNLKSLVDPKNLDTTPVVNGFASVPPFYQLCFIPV

[18] = molecular target: Cytochrome P450 2D6 (Homo sapiens, UniProt P10635); test: Inhibition of CYP2D6; format: ADME
Chain of Cytochrome P450 2D6 (P10635 whole entry): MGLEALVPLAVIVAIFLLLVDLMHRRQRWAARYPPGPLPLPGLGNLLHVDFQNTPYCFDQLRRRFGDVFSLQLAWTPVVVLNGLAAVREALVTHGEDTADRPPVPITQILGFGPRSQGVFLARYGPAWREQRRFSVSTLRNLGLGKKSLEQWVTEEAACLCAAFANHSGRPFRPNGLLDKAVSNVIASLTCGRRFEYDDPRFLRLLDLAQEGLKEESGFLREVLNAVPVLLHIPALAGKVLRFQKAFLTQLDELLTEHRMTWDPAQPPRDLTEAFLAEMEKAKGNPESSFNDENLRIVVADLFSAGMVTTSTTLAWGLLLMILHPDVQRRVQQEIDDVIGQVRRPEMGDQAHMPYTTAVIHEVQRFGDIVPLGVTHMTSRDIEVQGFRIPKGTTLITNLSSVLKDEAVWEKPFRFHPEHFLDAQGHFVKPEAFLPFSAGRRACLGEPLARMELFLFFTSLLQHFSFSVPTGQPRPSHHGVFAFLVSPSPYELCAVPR

[19] = molecular target: Cytochrome P450 2C19 (Homo sapiens, UniProt P33261); test: Inhibition of CYP2C19; format: ADME
Chain of Cytochrome P450 2C19 (P33261 whole entry): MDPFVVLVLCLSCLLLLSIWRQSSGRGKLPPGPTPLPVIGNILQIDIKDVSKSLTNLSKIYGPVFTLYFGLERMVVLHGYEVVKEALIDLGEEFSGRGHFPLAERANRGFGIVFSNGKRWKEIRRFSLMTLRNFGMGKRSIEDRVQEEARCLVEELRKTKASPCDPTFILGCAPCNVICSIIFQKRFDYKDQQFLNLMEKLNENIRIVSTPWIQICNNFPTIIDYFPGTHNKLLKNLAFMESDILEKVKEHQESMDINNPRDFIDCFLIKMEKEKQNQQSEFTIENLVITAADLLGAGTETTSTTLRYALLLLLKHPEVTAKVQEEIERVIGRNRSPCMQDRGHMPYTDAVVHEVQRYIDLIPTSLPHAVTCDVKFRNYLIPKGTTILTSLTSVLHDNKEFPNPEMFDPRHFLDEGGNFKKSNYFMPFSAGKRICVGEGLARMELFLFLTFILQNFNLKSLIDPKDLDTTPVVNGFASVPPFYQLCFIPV

[20] = molecular target: T1, Cytochrome P450 1A2 (Homo sapiens, UniProt P05177); test: Inhibition of CYP1A2; format: ADME
T1 sequence (P05177 whole entry): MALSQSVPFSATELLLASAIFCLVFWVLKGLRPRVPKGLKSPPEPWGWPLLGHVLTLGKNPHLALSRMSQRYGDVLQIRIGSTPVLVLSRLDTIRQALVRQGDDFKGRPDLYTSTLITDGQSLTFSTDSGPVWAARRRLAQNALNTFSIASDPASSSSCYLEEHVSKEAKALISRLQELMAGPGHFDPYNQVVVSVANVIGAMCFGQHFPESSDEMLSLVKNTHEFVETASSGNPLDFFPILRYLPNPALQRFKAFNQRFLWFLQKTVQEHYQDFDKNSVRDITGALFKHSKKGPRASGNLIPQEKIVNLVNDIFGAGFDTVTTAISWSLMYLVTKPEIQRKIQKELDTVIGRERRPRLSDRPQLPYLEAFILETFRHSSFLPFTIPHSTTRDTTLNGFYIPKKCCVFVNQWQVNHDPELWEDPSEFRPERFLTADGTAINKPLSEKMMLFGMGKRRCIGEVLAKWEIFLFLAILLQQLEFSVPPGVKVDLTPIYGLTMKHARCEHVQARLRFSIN

[21] = molecular target: Mitogen-activated protein kinase 9 (Homo sapiens, UniProt P45984); test: Inhibition of human recombinant JNK2alpha2-mediated ATF-2 phosphorylation after 30 mins by immunoblotting method
Chain of Mitogen-activated protein kinase 9 (P45984 whole entry): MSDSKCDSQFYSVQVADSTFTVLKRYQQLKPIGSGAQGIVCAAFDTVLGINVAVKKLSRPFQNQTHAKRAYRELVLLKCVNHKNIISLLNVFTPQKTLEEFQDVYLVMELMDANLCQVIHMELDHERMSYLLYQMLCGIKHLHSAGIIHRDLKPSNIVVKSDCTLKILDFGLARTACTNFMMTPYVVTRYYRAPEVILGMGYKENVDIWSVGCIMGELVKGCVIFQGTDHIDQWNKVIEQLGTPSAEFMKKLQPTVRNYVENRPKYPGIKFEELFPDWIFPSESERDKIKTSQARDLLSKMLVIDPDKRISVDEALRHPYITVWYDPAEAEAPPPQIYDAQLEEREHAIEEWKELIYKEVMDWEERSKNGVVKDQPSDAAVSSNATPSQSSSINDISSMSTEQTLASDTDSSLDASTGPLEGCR

[22] = molecular target: Mitogen-activated protein kinase 11 (Homo sapiens, UniProt Q15759); test: Inhibition of human MAPK p38beta by Z'-LYTE assay
Chain of Mitogen-activated protein kinase 11 (Q15759 whole entry): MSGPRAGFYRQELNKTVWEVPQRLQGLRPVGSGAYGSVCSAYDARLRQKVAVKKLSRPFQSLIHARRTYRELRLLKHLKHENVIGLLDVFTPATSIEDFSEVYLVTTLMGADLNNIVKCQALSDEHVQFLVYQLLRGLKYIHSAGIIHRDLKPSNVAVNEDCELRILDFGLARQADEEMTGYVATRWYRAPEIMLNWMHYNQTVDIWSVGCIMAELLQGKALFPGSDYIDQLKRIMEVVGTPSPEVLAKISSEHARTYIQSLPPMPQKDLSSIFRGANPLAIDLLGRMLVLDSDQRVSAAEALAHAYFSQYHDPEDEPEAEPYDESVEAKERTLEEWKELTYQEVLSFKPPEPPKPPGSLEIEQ
Summary of the method: (§6)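 Human p38α or p38β kinase activity measured by Z′-Lyte kinase assay system.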

[23] = molecular target: Mitogen-activated protein kinase 14 (Homo sapiens, UniProt Q16539); test: Inhibition of human MAPK p38alpha by Z'-LYTE assay; summary of the method: as §6
Chain of Mitogen-activated protein kinase 14 (Q16539 whole entry, looked up): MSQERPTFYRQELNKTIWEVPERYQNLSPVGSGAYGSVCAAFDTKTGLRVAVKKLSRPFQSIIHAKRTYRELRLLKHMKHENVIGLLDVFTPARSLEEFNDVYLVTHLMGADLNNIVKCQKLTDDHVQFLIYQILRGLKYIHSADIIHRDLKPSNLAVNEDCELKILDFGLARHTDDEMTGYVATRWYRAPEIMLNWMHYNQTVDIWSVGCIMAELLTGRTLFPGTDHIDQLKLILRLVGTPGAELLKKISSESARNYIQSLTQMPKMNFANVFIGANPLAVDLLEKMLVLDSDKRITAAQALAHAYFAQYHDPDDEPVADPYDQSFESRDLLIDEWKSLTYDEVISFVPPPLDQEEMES

[24] = tested on: Rattus norvegicus; test: Antiinflammatory activity in po dosed Lewis rat assessed as suppression of Mycobacterium tuberculosis adjuvant-induced paw edema administered QD from days 15 to 24 post adjuvant-challenge measured on day 25 relative to vehicle-treated control; format: functional; details: 600 h; summary of the method: as §1
[25] = tested on: Rattus norvegicus; test: Antiinflammatory activity in po dosed rat assessed as inhibition of LPS-induced TNFalpha production administered 4 hrs prior to LPS-challenge measured after 1 to 1.5 hrs by ELISA relative to vehicle-treated control; format: functional; summary of the method: as §5

Structure (SMILES) | Activity [1] [%] | half-life [4] [h] | Vd [5] [L/kg] | Papp [6] [×10⁻⁶ cm/s] | IC50 [8] [nM] | inhibition in vivo at 1 mg/kg [9] [%] | further results
Cc1ccccc1-n1nc(-c2c(-c3ccc(F)cc3)nn3c2N[C@H](CO)CC3)ccc1=O | 62.3 | 5.95 | 0.98 | 22 | 0.37 | 98 | bioavailability [2]: 100%; AUC [3]: 4500 ng·h/mL; clearance [7]: 3.8 mL/min/kg
Cc1ccccc1-n1nc(-c2c(-c3ccc(F)cc3)nn3cc(CO)cnc23)ccc1=O | – | – | – | – | 23 | 11 | –
O=c1ccc(-c2c(-c3ccccc3)nn3ccccc23)nn1CC1(O)CCCCC1 | – | – | – | – | 14 | – | CLint scaled [10]: 195 mL/min/kg; inhibition in vivo at 3.2 mg/kg [11]: 43%
CNc1c(-c2ccc(=O)n(-c3ccccc3C)n2)c(-c2ccc(F)cc2)nn1C | 37 | 0.66 | 0.65 | 30 | 6 | 86 | bioavailability [2]: 28.6%; AUC [3]: 235 ng·h/mL; clearance [7]: 20.6 mL/min/kg; half-life [12]: 0.66 h; CLint scaled [10]: 213 mL/min/kg
Cc1ccccc1-n1nc(-c2c(-c3ccc(F)cc3)nn3c2NCC3)ccc1=O | – | – | – | – | 106 | – | –
Cc1ccccc1-n1nc(-c2c(-c3ccc(F)cc3)nn3c2NCCC3)ccc1=O | – | – | – | 30 | 1 | 93 | CLint scaled [10]: 94 mL/min/kg
Cc1ccccc1-n1nc(-c2c(-c3ccc(F)cc3)nn3c2OCCC3)ccc1=O | – | – | – | – | 10 | 33 | –
Cc1ccccc1-n1nc(-c2c(-c3ccc(F)cc3)nn3c2NC[C@@H](O)C3)ccc1=O | 61.4 | 3.89 | 1.23 | 16 | 0.85 | 94 | F [13]: 67.7%; AUC [14]: 763 ng·h/mL
Cc1ccccc1-n1nc(-c2c(-c3ccc(F)cc3)nn3c2NC[C@H](O)C3)ccc1=O | 51 | 9.01 | 4.21 | 17 | 1.8 | 89 | F [13]: 81%; AUC [14]: 457 ng·h/mL
Cc1ccccc1-n1nc(-c2c(-c3ccc(F)cc3)nn3c2NC[C@H](CO)C3)ccc1=O | 59.7 | 3.82 | 1.11 | – | 0.95 | 92 | F [13]: 103.6%; AUC [14]: 1217 ng·h/mL
Cc1ccccc1-n1nc(-c2c(-c3ccc(F)cc3)nn3c2NCC(CN2CCN(C)CC2)C3)ccc1=O (centres undefined) | – | – | – | 21 | 1.1 | 88 | –
Cc1ccccc1-n1nc(-c2c(-c3ccc(F)cc3)nn3c2N[C@@H](CO)CC3)ccc1=O | – | – | – | 23 | 0.46 | 98 | –
Cc1ccccc1-n1nc(-c2c(-c3ccc(F)cc3)nn3c2NC[C@@H](CO)C3)ccc1=O [AS1940477] | 71.3 | 5.15 | 0.77 | 19.7 | 0.6 | 92 | solubility [15]: 42 µg/mL (≈ 97.3 µM); IC50 [16]: > 100000 nM; IC50 [17]: 19000 nM; IC50 [18]: > 50000 nM; IC50 [19]: > 50000 nM; IC50 [20]: > 50000 nM; IC50 [21]: > 10000 nM; IC50 [22]: 36 nM; IC50 [23]: 11 nM; ED30 [24]: 0.15 mg/kg; ED50 [25]: 0.05 mg/kg; F [13]: 61.8%; AUC [14]: 1518 ng·h/mL
Cc1ccc(-n2nc(C(C)(C)C)cc2NC(=O)Nc2ccc(OCCN3CCOCC3)c3ccccc23)cc1 [DORAMAPIMOD] | – | – | – | – | – | – | ED30 [24]: 5.8 mg/kg; ED50 [25]: 2.6 mg/kg
O=c1ncn2nc(Sc3ccc(F)cc3F)ccc2c1-c1c(Cl)cccc1Cl [NEFLAMAPIMOD] | – | – | – | – | – | – | ED30 [24]: 92 mg/kg; ED50 [25]: 39.9 mg/kg

Reference: ChEMBL document CHEMBL2169749 (J Med Chem, 2012)
